Test results as given in ChEMBL document CHEMBL1152312, “Neopyrrolomycins with broad spectrum antibacterial activity” (2009).
≈ marks a conversion by molar mass, not a printed value. Calls of active or inactive are those of the source. The calls are words filed in the database; no cut-off is given here.

Assays:
Pseudomonas aeruginosa [1] = experiment: Antibacterial activity against Pseudomonas aeruginosa 1473 by microdilution method; type: functional
Method in brief: (§1)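 MIC values from CLSI broth microdilution. Strains came from the ATCC collection and from clinical isolates.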

Staphylococcus aureus [2] = experiment: Antibacterial activity against methicillin-resistant Staphylococcus aureus 1137 by microdilution method; type: functional; method in brief: as §1
Staphylococcus aureus [3] = experiment: Antibacterial activity against methicillin-resistant Staphylococcus aureus 2170 by microdilution method; type: functional; method in brief: as §1
Staphylococcus aureus [4] = experiment: Antibacterial activity against vancomycin-intermediate Staphylococcus aureus 2012 by microdilution method; type: functional; method in brief: as §1
Staphylococcus aureus [5] = experiment: Antibacterial activity against vancomycin-intermediate Staphylococcus aureus 2018 by microdilution method; type: functional; method in brief: as §1
Staphylococcus aureus [6] = experiment: Antibacterial activity against Linezolid, methicillin-resistant Staphylococcus aureus 1725 by microdilution method; type: functional; method in brief: as §1
Staphylococcus aureus [7] = experiment: Antibacterial activity against Linezolid, methicillin-resistant Staphylococcus aureus 1651 by microdilution method; type: functional; method in brief: as §1
Staphylococcus aureus [8] = experiment: Antibacterial activity against community-acquired Staphylococcus aureus 2144 by microdilution method; type: functional; method in brief: as §1
[9] = system: Staphylococcus epidermidis; experiment: Antibacterial activity against methicillin-sensitive Staphylococcus epidermidis 1597 by microdilution method; type: functional; method in brief: as §1
[10] = system: Staphylococcus epidermidis; experiment: Antibacterial activity against methicillin-resistant Staphylococcus epidermidis 1452 by microdilution method; type: functional; method in brief: as §1
[11] = system: Staphylococcus epidermidis; experiment: Antibacterial activity against Staphylococcus epidermidis 495 by microdilution method; type: functional; method in brief: as §1
Enterococcus faecalis = experiment: Antibacterial activity against vancomycin-resistant Enterococcus faecalis 846 by microdilution method; type: functional; method in brief: as §1
Enterococcus faecium [12] = experiment: Antibacterial activity against vancomycin-sensitive Enterococcus faecium 843 by microdilution method; type: functional; method in brief: as §1
Enterococcus faecium [13] = experiment: Antibacterial activity against vancomycin-resistant Enterococcus faecium 1254 by microdilution method; type: functional; method in brief: as §1
Streptococcus pneumoniae [14] = experiment: Antibacterial activity against penicillin-susceptible Streptococcus pneumoniae 866 by microdilution method; type: functional; method in brief: as §1
Streptococcus pneumoniae [15] = experiment: Antibacterial activity against penicillin-resistant Streptococcus pneumoniae 940 by microdilution method; type: functional; method in brief: as §1
Streptococcus pneumoniae [16] = experiment: Antibacterial activity against penicillin-resistant Streptococcus pneumoniae 748 by microdilution method; type: functional; method in brief: as §1
Streptococcus pneumoniae [17] = experiment: Antibacterial activity against quinolone-resistant Streptococcus pneumoniae 376 by microdilution method; type: functional; method in brief: as §1
Streptococcus pneumoniae [18] = experiment: Antibacterial activity against quinolone-resistant Streptococcus pneumoniae 379 by microdilution method; type: functional; method in brief: as §1
Streptococcus pneumoniae [19] = experiment: Antibacterial activity against multidrug-resistant Streptococcus pneumoniae 933 by microdilution method; type: functional; method in brief: as §1
Streptococcus pneumoniae [20] = experiment: Antibacterial activity against Streptococcus pneumoniae 1195 ATCC 49619 by microdilution method; type: functional; method in brief: as §1
Streptococcus pyogenes = experiment: Antibacterial activity against Streptococcus pyogenes 723 by microdilution method; type: functional; method in brief: as §1
Streptococcus agalactiae = experiment: Antibacterial activity against Streptococcus agalactiae 2033 by microdilution method; type: functional; method in brief: as §1
Moraxella catarrhalis = experiment: Antibacterial activity against Moraxella catarrhalis 557 by microdilution method; type: functional; method in brief: as §1
Haemophilus influenzae [21] = experiment: Antibacterial activity against ampicillin-resistant Haemophilus influenzae 1742 by microdilution method; type: functional; method in brief: as §1
Haemophilus influenzae [22] = experiment: Antibacterial activity against Haemophilus influenzae 1224 ATCC 49247 by microdilution method; type: functional; method in brief: as §1
[23] = system: Haemophilus parainfluenzae; experiment: Antibacterial activity against Haemophilus parainfluenzae 2319 ATCC 7901 by microdilution method; type: functional; method in brief: as §1
Escherichia coli [24] = experiment: Antibacterial activity against Escherichia coli 102 ATCC 25922 by microdilution method; type: functional; method in brief: as §1
Escherichia coli [25] = experiment: Antibacterial activity against extended spectrum beta-lactamase-producing Escherichia coli 2269 by microdilution method; type: functional; method in brief: as §1
Klebsiella pneumoniae [26] = experiment: Antibacterial activity against Klebsiella pneumoniae 2239 by microdilution method; type: functional; method in brief: as §1
Klebsiella pneumoniae [27] = experiment: Antibacterial activity against ampicillin beta-lactamase, multidrug-resistant Klebsiella pneumoniae 2262 by microdilution method; type: functional; method in brief: as §1
Serratia marcescens = experiment: Antibacterial activity against Serratia marcescens 1635 by microdilution method; type: functional; method in brief: as §1
Escherichia coli [28] = experiment: Antibacterial activity against Escherichia coli 25922 by microdilution method; type: functional
Method in brief: (§2)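 MIC determined by CLSI broth microdilution; organisms were ATCC strains and clinical isolates.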

Escherichia coli [29] = experiment: Antibacterial activity against Escherichia coli 1411 by microdilution method; type: functional; method in brief: as §2
Klebsiella pneumoniae [30] = experiment: Antibacterial activity against Klebsiella pneumoniae 4352 by microdilution method; type: functional; method in brief: as §2
Staphylococcus aureus [31] = experiment: Antibacterial activity against methicillin-resistant Staphylococcus aureus 43300 by microdilution method; type: functional; method in brief: as §1
Staphylococcus aureus [32] = experiment: Antibacterial activity against methicillin-sensitive Staphylococcus aureus 6538 by microdilution method; type: functional; method in brief: as §1
Staphylococcus aureus [33] = experiment: Antibacterial activity against methicillin-sensitive Staphylococcus aureus 29213 by microdilution method; type: functional; method in brief: as §1
Pseudomonas aeruginosa [34] = experiment: Antibacterial activity against Pseudomonas aeruginosa 27853 by microdilution method; type: functional; method in brief: as §2
Streptococcus pneumoniae [35] = experiment: Antibacterial activity against Streptococcus pneumoniae 49619 by microdilution method; type: functional; method in brief: as §2
Enterococcus faecium [36] = experiment: Antibacterial activity against vancomycin-resistant Enterococcus faecium 700221 by microdilution method; type: functional; method in brief: as §1
Staphylococcus aureus [37] = experiment: Antibacterial activity against methicillin-sensitive Staphylococcus aureus 100 ATCC 29213 by microdilution method; type: functional; method in brief: as §1
HepG2 = experiment: Cytotoxicity against human HepG2 cells assessed as effect on cell viability at 8 ug/mL after 48 hrs by celltiter glow assay; type: functional, cell-based
Method in brief: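 HepG2 cells were kept in MEM with 10% heat-inactivated FBS, 0.10 mM nonessential amino acids and 1 mM sodium pyruvate at 37 °C and 5% CO2. Cells were seeded at 1.25 × 10^5 cells/mL 24 h before dosing. Compounds were dissolved in DMSO and tested at 0.6–128 µg/mL with 1% DMSO final for 48 h. Viability was read by CellTiter-Glo luminescence as a percentage of the DMSO control.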

NHDF = experiment: Cytotoxicity against NHDF cells after 48 hrs by celltiter glow assay; type: functional; conditions: Homo sapiens
Method in brief: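 Fibroblasts kept at 37 °C, 5% CO2 in FGM-2 medium, passage ≤16. Seeded at 1.25 × 10^5 cells/mL 24 h before dosing. Compounds dissolved in DMSO, tested 0.6–128 µg/mL at 1% final DMSO for 48 h. Viability by CellTiter-Glo luminescence, expressed as percent of DMSO control.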

O=C(O)c1cn(C2CC2)c2cc(N3CCNCC3)c(F)cc2c1=O [CIPROFLOXACIN]
MIC90 (Pseudomonas aeruginosa [1]): 1 µg/mL (≈ 3.02 µM) | MIC90 (Staphylococcus aureus [2]): > 2 µg/mL | MIC90 (Staphylococcus aureus [3]): > 2 µg/mL | MIC90 (Staphylococcus aureus [4]): > 2 µg/mL | MIC90 (Staphylococcus aureus [5]): > 2 µg/mL | MIC90 (Staphylococcus aureus [6]): > 2 µg/mL | MIC90 (Staphylococcus aureus [7]): > 2 µg/mL | MIC90 (Staphylococcus aureus [8]): > 2 µg/mL | MIC90 [9]: 0.25 µg/mL (≈ 0.754 µM) | MIC90 [10]: > 2 µg/mL | MIC90 [11]: 0.5 µg/mL (≈ 1.51 µM) | MIC90 (Enterococcus faecalis): > 2 µg/mL | MIC90 (Enterococcus faecium [12]): > 2 µg/mL | MIC90 (Enterococcus faecium [13]): > 2 µg/mL | MIC90 (Streptococcus pneumoniae [14]): > 2 µg/mL | MIC90 (Streptococcus pneumoniae [15]): > 2 µg/mL | MIC90 (Streptococcus pneumoniae [16]): 1 µg/mL (≈ 3.02 µM) | MIC90 (Streptococcus pneumoniae [17]): > 2 µg/mL | MIC90 (Streptococcus pneumoniae [18]): > 2 µg/mL | MIC90 (Streptococcus pneumoniae [19]): 2 µg/mL (≈ 6.04 µM) | MIC90 (Streptococcus pneumoniae [20]): 1 µg/mL (≈ 3.02 µM) | MIC90 (Streptococcus pyogenes): 0.5 µg/mL (≈ 1.51 µM) | MIC90 (Streptococcus agalactiae): 1 µg/mL (≈ 3.02 µM) | MIC90 (Moraxella catarrhalis): 0.03 µg/mL (≈ 0.0905 µM) | MIC90 (Haemophilus influenzae [21]): 0.008 µg/mL (≈ 0.0241 µM) | MIC90 (Haemophilus influenzae [22]): 0.15 µg/mL (≈ 0.453 µM) | MIC90 [23]: 0.15 µg/mL (≈ 0.453 µM) | MIC90 (Escherichia coli [24]): 0.008 µg/mL (≈ 0.0241 µM) | MIC90 (Escherichia coli [25]): > 2 µg/mL | MIC90 (Klebsiella pneumoniae [26]): 0.03 µg/mL (≈ 0.0905 µM) | MIC90 (Klebsiella pneumoniae [27]): > 2 µg/mL | MIC90 (Serratia marcescens): 0.06 µg/mL (≈ 0.181 µM)

Oc1cc(Cl)c(Cl)c(Cl)c1-n1cc(Cl)c(Cl)c1Cl [NEOPYRROLOMYCIN B]
MIC90 (Pseudomonas aeruginosa [1]): 16 µg/mL (≈ 43.7 µM) | MIC90 (Escherichia coli [28]): 16 µg/mL (≈ 43.7 µM) | MIC90 (Escherichia coli [29]): 16 µg/mL (≈ 43.7 µM) | MIC90 (Klebsiella pneumoniae [30]): 16 µg/mL (≈ 43.7 µM) | MIC90 (Staphylococcus aureus [31]): 0.125 µg/mL (≈ 0.342 µM) | MBC (Staphylococcus aureus [32]): 2 µg/mL (≈ 5.47 µM) | MIC90 (Staphylococcus aureus [32]): 0.25 µg/mL (≈ 0.683 µM) | MIC90 (Staphylococcus aureus [33]): 0.5 µg/mL (≈ 1.37 µM) | MIC90 (Pseudomonas aeruginosa [34]): 16 µg/mL (≈ 43.7 µM) | MIC90 (Streptococcus pneumoniae [35]): 1 µg/mL (≈ 2.73 µM) | MIC90 (Enterococcus faecium [36]): 0.5 µg/mL (≈ 1.37 µM) | MIC90 (Staphylococcus aureus [37]): 0.25 µg/mL (≈ 0.683 µM) | MIC90 (Staphylococcus aureus [2]): 0.12 µg/mL (≈ 0.328 µM) | MIC90 (Staphylococcus aureus [3]): ≤ 0.06 µg/mL | MIC90 (Staphylococcus aureus [4]): ≤ 0.06 µg/mL | MIC90 (Staphylococcus aureus [5]): ≤ 0.06 µg/mL | MIC90 (Staphylococcus aureus [6]): ≤ 0.06 µg/mL | MIC90 (Staphylococcus aureus [7]): ≤ 0.06 µg/mL | MIC90 (Staphylococcus aureus [8]): 0.12 µg/mL (≈ 0.328 µM) | MIC90 [9]: ≤ 0.06 µg/mL | MIC90 [10]: ≤ 0.06 µg/mL | MIC90 [11]: ≤ 0.06 µg/mL | MIC90 (Enterococcus faecalis): ≤ 0.06 µg/mL | MIC90 (Enterococcus faecium [12]): ≤ 0.06 µg/mL | MIC90 (Enterococcus faecium [13]): ≤ 0.06 µg/mL | MIC90 (Streptococcus pneumoniae [14]): 16 µg/mL (≈ 43.7 µM) | MIC90 (Streptococcus pneumoniae [15]): 1 µg/mL (≈ 2.73 µM) | MIC90 (Streptococcus pneumoniae [16]): 1 µg/mL (≈ 2.73 µM) | MIC90 (Streptococcus pneumoniae [17]): 2 µg/mL (≈ 5.47 µM) | MIC90 (Streptococcus pneumoniae [18]): 16 µg/mL (≈ 43.7 µM) | MIC90 (Streptococcus pneumoniae [19]): 1 µg/mL (≈ 2.73 µM) | MIC90 (Streptococcus pneumoniae [20]): 2 µg/mL (≈ 5.47 µM) | MIC90 (Streptococcus pyogenes): > 16 µg/mL | MIC90 (Streptococcus agalactiae): 16 µg/mL (≈ 43.7 µM) | MIC90 (Moraxella catarrhalis): ≤ 0.06 µg/mL | MIC90 (Haemophilus influenzae [21]): 0.5 µg/mL (≈ 1.37 µM) | MIC90 (Haemophilus influenzae [22]): 0.25 µg/mL (≈ 0.683 µM) | MIC90 [23]: 1 µg/mL (≈ 2.73 µM) | MIC90 (Escherichia coli [24]): 8 µg/mL (≈ 21.9 µM) | MIC90 (Escherichia coli [25]): 8 µg/mL (≈ 21.9 µM) | MIC90 (Klebsiella pneumoniae [26]): 16 µg/mL (≈ 43.7 µM) | MIC90 (Klebsiella pneumoniae [27]): 8 µg/mL (≈ 21.9 µM) | MIC90 (Serratia marcescens): 16 µg/mL (≈ 43.7 µM) | Activity (HepG2): Active | CC90 (NHDF): 16 µg/mL (≈ 43.7 µM)
